This passage reports Tm and folding enthalpy results from the array DNA melting data of Ke et al. (doi:10.1101/2024.01.08.574731).

A short description of data set [1]: melting temperature; fluorescence melt of hairpins on a sequencing array, two-state fit, raised by 9.35 °C to match UV melts. The settings on record: sodium 0.088 M. Put shortly:
(§1)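 To match UV melts, fitted temperatures were raised by 9.35 °C. These fits were bootstrapped two-state models that gave melting temperature and folding enthalpy, combined by inverse variance over four replicates. The input was normalised Cy3 fluorescence of library hairpins with annealed Cy3 and quencher oligos on a sequenced MiSeq flow cell, imaged in 50 mM Na-HEPES pH 8.0, 25 mM NaCl in 2.5 °C steps up to 60 °C.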

Data set [2] in a line: folding enthalpy; higher = less favourable; fluorescence melt of hairpins on a sequencing array, two-state fit. The settings on record: sodium 0.088 M. The method in brief: as §1

For the sequence GATCCAATCATGGATC ((((((....)))))), the Tm in data set [1] amounted to 50.8 °C. In addition, the folding enthalpy in data set [2] was -37.5 kcal/mol.
The like results for GATCCACAATTGGATC ((((((....)))))) were, in that order, 47.5 °C and -32.4 kcal/mol.
The like results for GATCCACACATGGATC ((((((....)))))) were, in that order, 52.4 °C and -40 kcal/mol.
As for GATCCACACCTGGATC ((((((....)))))), the Tm in data set [1] was 51 °C. In addition, the folding enthalpy in data set [2] was -44.8 kcal/mol.
For the sequence GATCCACAGCTGGATC ((((((....)))))), the Tm in data set [1] is 47.6 °C. Also, in data set [2], the folding enthalpy is -31.7 kcal/mol.
The like results for GATCCACATCTGGATC ((((((....)))))) were, in that order, 49.2 °C and -29.1 kcal/mol.
Take GATCCACCCTTGGATC ((((((....)))))): in data set [1], the Tm was determined as 50.4 °C. The folding enthalpy in data set [2] is -34.8 kcal/mol.
Consider GATCCACCGGTGGATC ((((((....)))))), for which the Tm in data set [1] worked out at 60.3 °C. Moreover, the folding enthalpy in data set [2] was -50 kcal/mol.
The like results for GATCCACCTTTGGATC ((((((....)))))) were, in that order, 50.1 °C and -34.9 kcal/mol.
On the same counts, the results for GATCCACGAAAGTGCATC (((.(((....))).))) are 32.8 °C and -16.1 kcal/mol.
For the sequence GATCCACGAATGGATC ((((((....)))))), the Tm in data set [1] was determined as 48.1 °C. Moreover, in data set [2], the folding enthalpy was -34.4 kcal/mol.
On the same counts, the results for GATCCACGCTGGATC ((((((...)))))) are 51.6 °C and -31.3 kcal/mol.
On the same counts, the results for GATCCACGTGTGGATC ((((((....)))))) are 65.9 °C and -44.5 kcal/mol.
On the same counts, the results for GATCCACTCGTGGATC ((((((....)))))) are 63.2 °C and -45.8 kcal/mol.
Take GATCCACTCTGGATC ((((((...)))))): in data set [1], the Tm is 52.4 °C. The folding enthalpy in data set [2] is -36.5 kcal/mol.
Regarding GATCCACTTGTGGATC ((((((....)))))), the Tm in data set [1] was determined as 66.5 °C. In data set [2], the folding enthalpy was -37.5 kcal/mol.
On to GATCCAGAATGGATC ((((((...)))))), for which the Tm in data set [1] turned out to be 58.1 °C. The folding enthalpy in data set [2] was -50.9 kcal/mol.
Take GATCCAGAGCTGGATC ((((((....)))))): in data set [1], the Tm came out at 50.4 °C. Further, the folding enthalpy in data set [2] is -37.6 kcal/mol.
Consider GATCCAGAGTGGATC ((((((...)))))), for which the Tm in data set [1] was 48.8 °C. Further, the folding enthalpy in data set [2] is -31.3 kcal/mol.
On the same counts, the results for GATCCAGATATGGATC ((((((....)))))) are 57.1 °C and -41.7 kcal/mol.
The like results for GATCCAGATTGGATC ((((((...)))))) were, in that order, 50.6 °C and -34.1 kcal/mol.
Turning to GATCCAGCAGTGGATC ((((((....)))))), in data set [1], the Tm stood at 52.7 °C. Moreover, the folding enthalpy in data set [2] is -41.1 kcal/mol.
The like results for GATCCAGCGATGGATC ((((((....)))))) were, in that order, 55.6 °C and -42.4 kcal/mol.
Take GATCCAGGAATGGATC ((((((....)))))): the Tm in data set [1] was determined as 54 °C. Moreover, the folding enthalpy in data set [2] is -40.6 kcal/mol.
On the same counts, the results for GATCCAGGCGTGGATC ((((((....)))))) are 53.6 °C and -40.9 kcal/mol.
For GATCCAGGTTGGATC ((((((...)))))), the Tm in data set [1] turned out to be 50.7 °C. In addition, the folding enthalpy in data set [2] is -41.9 kcal/mol.
With GATCCAGGTTTGGATC ((((((....)))))), the Tm in data set [1] was determined as 51.7 °C. Moreover, the folding enthalpy in data set [2] is -42.5 kcal/mol.
The like results for GATCCAGTCTGGATC ((((((...)))))) were, in that order, 55.1 °C and -38.1 kcal/mol.
The like results for GATCCAGTGCTGGATC ((((((....)))))) were, in that order, 52.8 °C and -47.8 kcal/mol.
With GATCCAGTGTTGGATC ((((((....)))))), in data set [1], the Tm came to 50.8 °C. In addition, in data set [2], the folding enthalpy is -36.9 kcal/mol.
In the case of GATCCAGTTTTGGATC ((((((....)))))), the Tm in data set [1] is 52.4 °C. In data set [2], the folding enthalpy is -41.6 kcal/mol.
On the same counts, the results for GATCCATAATGGATC ((((((...)))))) are 49.6 °C and -34.8 kcal/mol.
On the same counts, the results for GATCCATACATGGATC ((((((....)))))) are 55.8 °C and -50.8 kcal/mol.
On the same counts, the results for GATCCATACTGGATC ((((((...)))))) are 51.4 °C and -37.6 kcal/mol.
For the sequence GATCCATAGTGGATC ((((((...)))))), the Tm in data set [1] turned out to be 49.2 °C. The folding enthalpy in data set [2] is -38.1 kcal/mol.
The like results for GATCCATATCTGGATC ((((((....)))))) were, in that order, 49.7 °C and -35.5 kcal/mol.
Take GATCCATATTGGATC ((((((...)))))): the Tm in data set [1] turned out to be 51.7 °C. In addition, in data set [2], the folding enthalpy was -37.3 kcal/mol.
On the same counts, the results for GATCCATCGCTGGATC ((((((....)))))) are 50.8 °C and -39.1 kcal/mol.
As to GATCCATCTTGGATC ((((((...)))))), in data set [1], the Tm came out at 51.6 °C. Also, the folding enthalpy in data set [2] was -35.2 kcal/mol.
With GATCCATGACTGGATC ((((((....)))))), the Tm in data set [1] is 48.6 °C. In data set [2], the folding enthalpy is -35.5 kcal/mol.
Take GATCCATGAGTGGATC ((((((....)))))): the Tm in data set [1] is 55 °C. Besides, the folding enthalpy in data set [2] is -35.3 kcal/mol.
The like results for GATCCATGCTGGATC ((((((...)))))) were, in that order, 52 °C and -35.3 kcal/mol.
Turning to GATCCATGGGTGGATC ((((((....)))))), the Tm in data set [1] worked out at 54.4 °C. Further, the folding enthalpy in data set [2] is -41.4 kcal/mol.
As for GATCCATGGTTGGATC ((((((....)))))), in data set [1], the Tm stood at 51.3 °C. In data set [2], the folding enthalpy is -42.8 kcal/mol.
As to GATCCATGTCTGGATC ((((((....)))))), the Tm in data set [1] turned out to be 50.5 °C. In addition, in data set [2], the folding enthalpy is -40.9 kcal/mol.
The like results for GATCCATTCGTGGATC ((((((....)))))) were, in that order, 55.3 °C and -41.1 kcal/mol.
The like results for GATCCCAACCGGGATC ((((((....)))))) were, in that order, 63.4 °C and -35.1 kcal/mol.
GATCCCAAGGGGGATC ((((((....)))))): the Tm in data set [1] came to 58.1 °C. Also, in data set [2], the folding enthalpy was -33 kcal/mol.
The like results for GATCCCAAGTGGGATC ((((((....)))))) were, in that order, 60.5 °C and -37.4 kcal/mol.
Regarding GATCCCACACGGGATC ((((((....)))))), the Tm in data set [1] was determined as 63.1 °C. Moreover, the folding enthalpy in data set [2] was -43.7 kcal/mol.
Regarding GATCCCACTTGGGATC ((((((....)))))), in data set [1], the Tm is 61.1 °C. Besides, the folding enthalpy in data set [2] was -42.5 kcal/mol.
For the sequence GATCCCAGCGGGGATC ((((((....)))))), the Tm in data set [1] was 60.6 °C. The folding enthalpy in data set [2] was -34.9 kcal/mol.
Take GATCCCAGGGGGATC ((((((...)))))): the Tm in data set [1] stood at 67 °C. The folding enthalpy in data set [2] was -34.7 kcal/mol.
On to GATCCCATAAGGGATC ((((((....)))))), for which the Tm in data set [1] is 63.9 °C. For the same sequence, the folding enthalpy in data set [2] was -39.4 kcal/mol.
On the same counts, the results for GATCCCATCTGGGATC ((((((....)))))) are 62.6 °C and -36.2 kcal/mol.
With GATCCCATGCGGGATC ((((((....)))))), in data set [1], the Tm is 60.6 °C. Moreover, the folding enthalpy in data set [2] is -34 kcal/mol.
The like results for GATCCCATGGGGGATC ((((((....)))))) were, in that order, 60.1 °C and -32.4 kcal/mol.
The like results for GATCCCCAAGGGATC ((((((...)))))) were, in that order, 58.9 °C and -30.9 kcal/mol.
In the case of GATCCCCACTGGGATC ((((((....)))))), the Tm in data set [1] is 62.2 °C. Further, in data set [2], the folding enthalpy is -35.3 kcal/mol.
GATCCCCAGGGGGATC ((((((....)))))): in data set [1], the Tm amounted to 65.5 °C. Besides, the folding enthalpy in data set [2] was -29 kcal/mol.
On the same counts, the results for GATCCCCCATGGGATC ((((((....)))))) are 59.9 °C and -36.5 kcal/mol.
The like results for GATCCCCCCGGGATC ((((((...)))))) were, in that order, 65.8 °C and -33.1 kcal/mol.
The like results for GATCCCCGCGGGATC ((((((...)))))) were, in that order, 65.9 °C and -34.5 kcal/mol.
Turning to GATCCCCTAAGGGATC ((((((....)))))), in data set [1], the Tm stood at 63.2 °C. In data set [2], the folding enthalpy was -39.1 kcal/mol.
Consider GATCCCCTACGGGATC ((((((....)))))), for which the Tm in data set [1] is 61.9 °C. Besides, the folding enthalpy in data set [2] is -35.3 kcal/mol.
On to GATCCCCTATGGGATC ((((((....)))))), for which, in data set [1], the Tm worked out at 60.8 °C. For the same sequence, the folding enthalpy in data set [2] is -36.9 kcal/mol.
On the same counts, the results for GATCCCCTCAGGGATC ((((((....)))))) are 66 °C and -41.7 kcal/mol.
On the same counts, the results for GATCCCCTCGGGATC ((((((...)))))) are 61.4 °C and -35.6 kcal/mol.
As for GATCCCGAAAGGGAAATC ((((((....)))..))), the Tm in data set [1] came to 35.1 °C. The folding enthalpy in data set [2] was -12.1 kcal/mol.
The like results for GATCCCGAAAGGGAATC ((((((....))).))) were, in that order, 49.6 °C and -14.5 kcal/mol.
As to GATCCCGAAAGGGATATC ((((((....)))..))), the Tm in data set [1] was 52 °C. In addition, the folding enthalpy in data set [2] was -15.6 kcal/mol.
Turning to GATCCCGAAAGGGGAATC ((((((....)))..))), the Tm in data set [1] is 36.1 °C. Also, the folding enthalpy in data set [2] is -12.3 kcal/mol.
Consider GATCCCGAAAGGGGGATC ((((((....)))..))), for which the Tm in data set [1] was found to be 51 °C. In data set [2], the folding enthalpy is -20.1 kcal/mol.
On the same counts, the results for GATCCCGACGGGGATC ((((((....)))))) are 65.8 °C and -27.8 kcal/mol.
GATCCCGACTGGGATC ((((((....)))))): the Tm in data set [1] turned out to be 65.8 °C. Besides, the folding enthalpy in data set [2] is -38.5 kcal/mol.
Turning to GATCCCGCTGGGATC ((((((...)))))), the Tm in data set [1] was 63.2 °C. In data set [2], the folding enthalpy is -37.4 kcal/mol.
